Results collected from several papers.
Compare with care: the assays were run in different laboratories.
Target: Mitogen-activated protein kinase 11 (MAPK11, Homo sapiens, UniProt Q15759)

O=C(N1CCS(=O)(=O)CC1)N1C[C@H](c2ccc(OC(F)(F)F)cc2)C[C@H](c2nc(C3CC3)no2)C1 has a remaining binding of 100% (cell-free assay, competition with immobilised ligand; 1 µM).
The remaining activity of Cc1cnc(NC2CCOCC2)nc1-n1cnc(C(=O)NC(CN)c2cc(F)cc(Cl)c2)c1 (stereo not drawn) is reported as 78% (enzyme activity, inhibitor, radiometric; 1 µM).
For COc1cc2c(Nc3ccc(Br)cc3F)ncnc2cc1OCC1CCN(C)CC1, the remaining signal was 97.1% (cell-free assay; 0.5 µM).
CN(c1ncccc1CNc1nc(Nc2ccc3c(c2)CC(=O)N3)ncc1C(F)(F)F)S(C)(=O)=O has an inhibition of 7.8% (enzyme activity, inhibitor; 1 µM).
Nc1ncnc2occ(-c3ccc(NC(=O)Nc4cc(C(F)(F)F)ccc4F)cc3)c12 has a remaining signal of 0% (cell-free assay, inhibitor; 20 µM).
For CC(C)(O)c1cncc(-c2nc3ccc(F)cc3n2C2CC2)c1, the remaining binding was 100% (cell-free assay, competition with immobilised ligand; 1 µM).
With CC(C)(C)c1nc2c(s1)c1nc(N)ncc1c1ccc(NS(=O)(=O)c3c(F)cccc3F)c(F)c12 the remaining activity was 101% (enzyme activity, inhibitor, radiometric; 1 µM).
For CCN(CC)CCNC(=O)c1c(C)[nH]c(/C=C2\C(=O)Nc3ccc(F)cc32)c1C, the inhibition was -5% (enzyme activity, inhibitor; 0.3 µM).
For O=C1NC(c2ccccn2)Sc2ccccc21 (stereo not drawn), the remaining binding was 100% (cell-free assay, competition with immobilised ligand; 1 µM).
With CC(C)(C)C(=O)c1sc(NC2CCCCC2)nc1N the remaining activity was 82% (enzyme activity, inhibitor; 10 µM).
For Cn1c2c(c3ccccc31)C(C#N)C(C)(C)NC2=O (stereo not drawn), the ΔTm was -0.7 °C (thermal stability, DSF; 10 µM).
With O=C(Nc1cnc(Oc2ccc(F)cc2)nc1)N1CCc2ncccc2[C@@H]1c1ccc(F)cc1 the remaining binding was 84% (cell-free assay, competition with immobilised ligand; 1 µM).
Cn1c2c(c3ccc(Cl)c(Cl)c31)C(C#N)C(C)(C)NC2=O (stereo not drawn) gave a ΔTm of 0.8 °C (thermal stability, DSF; 10 µM).
CC(C)(O)[C@H]1CC[C@H](Nc2ccc3ncc(-c4cccc(C(F)(F)F)c4)n3n2)CC1 gave a remaining activity of 103% (enzyme activity, inhibitor; 1 µM).
COc1cc(Cl)c(C(=O)N[C@@H](CN[C@H]2CC[C@@H](N)CC2)Cc2ccc(C#N)cc2)cc1-c1ccc(CN[C@H](C)c2ccc(C)cc2)o1 gave a remaining activity of 92% (enzyme activity, inhibitor; 1 µM).
CCC1(CC)NC(=O)c2c(c3ccc(Cl)c(Cl)c3n2C)C1C#N (stereo not drawn) gave a ΔTm of 0.1 °C (thermal stability, DSF; 10 µM).
With CCCCNc1ncc2c(-c3ccc(F)cc3)nn(C[C@H]3CC[C@H](N)CC3)c2n1 the inhibition was 36.9% (target engagement in cells, inhibitor, chemoproteomics; 20 mM).
The ΔTm of Cn1c2c(c3ccc(Cl)c(Cl)c31)C(C#N)C1(CCNCC1)NC2=O (racemic) is reported as 0.2 °C (thermal stability, DSF; 10 µM).
For CN([C@@H]1CCc2c(CC(=O)O)c3ccccc3n2C1)S(=O)(=O)c1ccc(F)cc1, the remaining binding was 88% (cell-free assay, competition with immobilised ligand; 1 µM).
With N#CCCc1ccc2c(c1)-c1[nH]c3ccc([N+](=O)[O-])cc3c1CC(=O)N2 the remaining signal was 101% (cell-free assay; 0.5 µM).
Nc1nc(NC2CCCCC2)sc1C(=O)c1ccccc1 has a remaining activity of 22% (enzyme activity, inhibitor; 10 µM).
With CCN1CCC2(CC1)NC(=O)c1c(c3ccc(Cl)c(Cl)c3n1C)C2C#N (racemic) the ΔTm was -0.3 °C (thermal stability, DSF; 10 µM).
CNCc1ccc(-c2cc(-c3nc(-c4ccc(S(=O)(=O)C(C)C)cc4)cnc3N)on2)cc1 has an inhibition of 11% (enzyme activity, inhibitor; 2 µM).
O=C(Nc1cnn(-c2csc(C(=O)NC3COC3)c2)c1)Nc1ccccc1Cl has a remaining activity of 101% (enzyme activity, inhibitor; 5 µM).
For COc1cc(Nc2cnc(C#N)c(O[C@H](C)CN(C)C)n2)ncc1-c1cnn(C)c1, the remaining activity was 96% (enzyme activity, inhibitor, radiometric; 1 µM).
Cn1c(=O)n(-c2ccc(C(C)(C)C#N)cc2)c2c3cc(-c4cnc5ccccc5c4)ccc3ncc21 has a remaining activity of 96% (enzyme activity, inhibitor; 10 µM).
For CCCOc1ccc(OC)c(F)c1C(=O)c1ccc(C(=O)N[C@@H]2CNC[C@H]2NC(=O)c2ccc3[nH]ncc3c2)cc1, the remaining activity was 96% (enzyme activity, inhibitor; 10 µM).
For CN1CC(Oc2cnc(C#N)cc2-c2ccn3nc(NC(=O)C4CC4)cc3c2)C1, the inhibition was 10% (enzyme activity, inhibitor; 1 µM).
Nc1cnc(N2CCc3cc(S(=O)(=O)Nc4c(F)cc(Cl)cc4F)cc(N4CCCC4=O)c32)nc1 has a remaining binding of 100% (cell-free assay, competition with immobilised ligand; 1 µM).
For COc1cc(/C=C/C(=O)CC(=O)/C=C/c2ccc(O)c(OC)c2)ccc1O, the activity vs control was 101% (enzyme activity, inhibitor; 1 µM).
The inhibition of Cc1ccc(Nc2nccc(N(C)c3ccc4c(C)n(C)nc4c3)n2)cc1S(N)(=O)=O is reported as 64% (enzyme activity, inhibitor; 10 µM).
For Cn1c2c(c3ccc(Cl)c(Cl)c31)C(C#N)C1(CCCC1)NC2=O (stereo not drawn), the ΔTm was 0.9 °C (thermal stability, DSF; 10 µM).
For CCC(=O)N[C@@H]1CC[C@H](C(=O)N(C)c2ccc(-c3nc4ccccc4o3)cc2)C1, the remaining binding was 83% (cell-free assay, competition with immobilised ligand; 1 µM).
COc1cc2ncnc(Nc3ccc(Oc4ccccc4)c(C)c3C)c2cc1OC gave an inhibition of 6% (enzyme activity, inhibitor; 1 µM).
For CS(=O)(=O)Nc1cccc(-c2csc(NC(=O)CSc3nc4nccnc4c(=O)n3CCc3ccccc3)n2)c1, the inhibition was 7% (enzyme activity, inhibitor; 10 µM).
For Oc1cccc(-c2nc(N3CCOCC3)c3oc4ncccc4c3n2)c1, the remaining activity was 100% (enzyme activity, inhibitor; 10 µM).
For Cn1c2c(c3ccc(Cl)c(Cl)c31)C(C#N)C1(CCN(C(=O)OC(C)(C)C)CC1)NC2=O (racemic), the ΔTm was -0.8 °C (thermal stability, DSF; 10 µM).
With O=C(NS(=O)(=O)c1ccc(NCC2CCOCC2)c([N+](=O)[O-])c1)c1ccc(N2CCN(Cc3ccc(C(F)(F)F)cc3-c3ccc(Cl)cc3)CC2)cc1Oc1cnc2[nH]ccc2c1 the remaining binding was 78% (cell-free assay, competition with immobilised ligand; 1 µM).
CNC(=O)c1cc(Oc2ccc(NC(=O)Nc3ccc(Cl)c(C(F)(F)F)c3)cc2)ccn1 has a remaining signal of 46.9% (cell-free assay; 0.5 µM).
